# Calls of active or inactive are those of the source. The calls are words filed in the database; no cut-off is given here.
# Experiments:
# Quadruplex DNA [1] = assay: Stabilization of 5'-FAM/3'-TAMRA labelled AR1 G-quadruplex oligonucleotide (unknown origin) assessed as change in melting temperature t1/2 at 1 uM after 16 hrs in presence of 100 mM K+ by FRET assay; type: nucleic-acid assay
# Summary of the method: (§1)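 FRET melting: FAM/TAMRA dual-labelled oligos (0.25 μM) folded in 10 mM lithium cacodylate pH 7.4 with 100 mM KCl (95 °C 5 min, cooled 4 h); ligand added at 1 μM final, 16 h room temperature. FAM emission followed 30−95 °C at 1 °C/min; curves normalized 0 to 1, T1/2 at 0.5 fraction.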
# Quadruplex DNA [2] = assay: Stabilization of 5'-FAM/3'-TAMRA labelled AR3 G-quadruplex oligonucleotide (unknown origin) assessed as change in melting temperature t1/2 at 1 uM after 16 hrs in presence of 100 mM K+ by FRET assay; type: nucleic-acid assay; summary of the method: as §1
# DU-145 [3] = assay: Cytotoxicity against human DU145 cells assessed as reduction in cell viability after 48 hrs by MTS assay; type: functional, cell-based; details: DU-145, 48 h
# Summary of the method: (§2)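 Cells kept in RPMI-1640 with 10% fetal calf serum, 37 °C, 5% CO2. Seeded, after 24 h treated with 0.0001, 0.001, 0.01, 0.1, 1 and 10 μM compound (DMSO stocks freshly diluted in medium) for 48 h. MTS added 4 h, absorbance 490 nm; IC50 from curves of % viability inhibition versus DMSO-treated cells against log concentration.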
# LNCaP = assay: Cytotoxicity against human LNCAP cells expressing androgen receptor T877A point mutant assessed as reduction in cell viability after 48 hrs by MTS assay; type: functional, cell-based; summary of the method: as §2
# CWR22R [4] = assay: Cytotoxicity against human 22Rv1 cells expressing full length androgen receptor H875Y point mutant assessed as reduction in cell viability after 48 hrs by MTS assay; type: functional, cell-based; details: 22Rv1, 48 h; summary of the method: as §2
# [5] = Drug uptake in human PNT1A cells at 160 nM after 24 hrs by DAPI staining-based fluorescence microscopic analysis; type: ADME, cell-based; details: 0.16 µM
# Quadruplex DNA [6] = assay: Stabilization of AR G-quadruplex oligonucleotide in human 22Rv1 cells assessed as down-regulation of KLK3 mRNA expression at IC50 after 6 to 72 hrs by RT-PCR analysis; type: cell-based
# Summary of the method: (§3)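 Transcripts quantified by TaqMan real-time PCR with RNaseP as normalizer; relative quantity versus untreated cells by the 2−ΔΔCt method. Panel genes measured with a 92-gene cancer-mechanism TaqMan array.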
# Quadruplex DNA [7] = assay: Stabilization of AR G-quadruplex oligonucleotide in human LNCAP cells assessed as reduction in AR mRNA expression at IC50 after 72 hrs by RT-PCR analysis; type: cell-based
# Summary of the method: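 Cells grown in RPMI-1640 with 10% fetal calf serum, 37 °C, 5% CO2, treated at an equitoxic concentration. Transcripts quantified by TaqMan real-time RT-PCR, normalized to RNaseP, expressed as relative quantity versus untreated cells (calibrator) by the 2−ΔΔCt method.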
# Quadruplex DNA [8] = assay: Stabilization of AR G-quadruplex oligonucleotide in human 22Rv1 cells assessed as reduction in AR-Vs protein level by immunoblotting assay; type: cell-based
# Quadruplex DNA [9] = assay: Stabilization of AR1 G-quadruplex oligonucleotide (unknown origin) assessed as melting temperature at 16 uM after 16 hrs in presence of 100 mM K+ by CD spectra analysis (reference value: 74.9 +/- 0.3 degreeC); type: nucleic-acid assay
# [10] = Stabilization of AGTGAGAGTGAGAGAGAGAGTGAGAGTGAGAGTGA ssDNA (unknown origin) assessed as change in melting temperature at 16 uM after 16 hrs in presence of 100 mM K+ by CD spectra analysis
# Summary of the method: (§4)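 CD: oligos at 4 μM final in 10 mM lithium cacodylate pH 7.4, 100 mM KCl, annealed 95 °C 5 min then 4 h room temperature; duplex from equimolar strands. Ligand 16 μM final, 16 h room temperature. Spectra 230−320 nm, 5 mm cell, two scans averaged at 20 °C, buffer-subtracted; melting from spectra 20−90 °C in 5 °C steps.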
# [11] = Stabilization of AGTGAGAGTGAGAGAGAGAGTGAGAGTGAGAGTGA ssDNA (unknown origin) assessed as effect on conformational change at 16 uM after 16 hrs in presence of 100 mM K+ by CD spectra analysis; summary of the method: as §4
# [12] = Stabilization of AGTGAGAGTGAGAGAGAGAGTGAGAGTGAGAGTGA/TCACTCTCACTCTCACTCTCTCTCTCACTCTCACT dsDNA (unknown origin) assessed as assessed as effect on conformational change at 16 uM after 16 hrs in presence of 100 mM K+ by CD spectra analysis; summary of the method: as §4
# Quadruplex DNA [13] = assay: Stabilization of AR G-quadruplex oligonucleotide in human 22Rv1 cells assessed as down-regulation of ITGB3 mRNA expression at IC50 after 48 hrs by RT-PCR analysis; type: cell-based; summary of the method: as §3
# Quadruplex DNA [14] = assay: Stabilization of AR G-quadruplex oligonucleotide in human 22Rv1 cells assessed as inhibition of telomerase activity at IC50 after 48 hrs by TRAP assay; type: cell-based
# CWR22R [15] = assay: Effect on JUN mRNA expression in human 22Rv1 cells at IC50 after 48 hrs by RT-PCR analysis; type: functional, cell-based; summary of the method: as §3
# PC-3 [16] = assay: Effect on c-MYC mRNA expression in human PC3 cells at IC50 after 48 hrs by RT-PCR analysis; type: functional, cell-based; summary of the method: as §3
# DU-145 [17] = assay: Effect on c-MYC mRNA expression in human DU145 cells at IC50 after 48 hrs by RT-PCR analysis; type: functional, cell-based; summary of the method: as §3
# CWR22R [18] = assay: Synergistic cytotoxicity against human 22Rv1 cells expressing full length androgen receptor H875Y point mutant assessed as combination index for reduction in cell viability measured at ED75 Enzalutamide at 0.001 to 0.1 uM after 72 hrs by MTS assay based Chou and Talay's plot analysis; type: functional
# Summary of the method: (§5)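 Cells in RPMI-1640 with 10% fetal calf serum were exposed to ligand (0.001−0.1 μM) plus enzalutamide (0.5−50 μM) at a fixed ratio, five concentrations, for 72 h at 37 °C, 5% CO2. Viability read by MTS absorbance at 490 nm after 4 h. Combination index computed at ED50 and ED75 by the Chou–Talalay method.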
# CWR22R [19] = assay: Synergistic cytotoxicity against human 22Rv1 cells expressing full length androgen receptor H875Y point mutant assessed as ED75 for Enzalutamide at 0.001 to 0.1 uM after 72 hrs by MTS assay; type: functional; summary of the method: as §5
# Quadruplex DNA [20] = assay: Stabilization of AR G-quadruplex oligonucleotide in human 22Rv1 cells assessed as regulation of AKT1 mRNA expression at IC50 after 48 hrs by RT-PCR analysis; type: cell-based; summary of the method: as §3
# Quadruplex DNA [21] = assay: Stabilization of AR G-quadruplex oligonucleotide in human 22Rv1 cells assessed as regulation of ERBB2 mRNA expression at IC50 after 48 hrs by RT-PCR analysis; type: cell-based; summary of the method: as §3
# Quadruplex DNA [22] = assay: Stabilization of AR G-quadruplex oligonucleotide in human 22Rv1 cells assessed as down-regulation of BCL2 mRNA expression at IC50 after 48 hrs by RT-PCR analysis; type: cell-based; summary of the method: as §3
# PC-3 [23] = assay: Synergistic cytotoxicity against human PC3 cells assessed as ED50 for Enzalutamide at 0.001 to 0.1 uM after 72 hrs by MTS assay; details: PC-3, 72 h
compound,measurement,setting,value
CN(C)CCCn1c(=O)c2ccc3c(=O)n(CCCN(C)C)c(=O)c4c5[nH]c6ccccc6[nH]c5c(c1=O)c2c34.Cl.Cl,ΔTm,Quadruplex DNA [1],20.5 °C
same,ΔTm,Quadruplex DNA [2],31 °C
same,IC50,DU-145 [3],80 nM
same,IC50,LNCaP,140 nM
same,IC50,CWR22R [4],10 nM
same,Drug uptake,[5],Active
same,Activity,Quadruplex DNA [6],Active
same,Activity,Quadruplex DNA [7],inactive
same,Activity,Quadruplex DNA [8],Active
same,Tm,Quadruplex DNA [9],> 90 °C
same,ΔTm,[10],4.7 °C
same,Activity,[11],inactive
same,Activity,[12],inactive
same,Activity,Quadruplex DNA [13],Active
same,inhibition,Quadruplex DNA [14],Active
same,Activity,CWR22R [15],inactive
same,Activity,PC-3 [16],inactive
same,Activity,DU-145 [17],inactive
same,CI,CWR22R [18],<1
same,ED75,CWR22R [19],370 nM
same,Activity,Quadruplex DNA [20],Active
same,Activity,Quadruplex DNA [21],Active
same,Activity,Quadruplex DNA [22],Active
same,EC50,PC-3 [23],2180 nM

# Reference: ChEMBL document CHEMBL4411261, “Down-Regulation of the Androgen Receptor by G-Quadruplex Ligands Sensitizes Castration-Resistant Prostate Cancer Cells to Enzalutamide” (J Med Chem, 2018)
